Measurements: ChEMBL document CHEMBL1765047, “Synthesis and in vivo evaluation of (S)-6-(4-fluorophenoxy)-3-((1-[11C]methylpiperidin-3-yl)methyl)-2-o-tolylquinazolin-4(3H)-one, a potential PET tracer for growth hormone secretagogue receptor (GHSR)” (Bioorg Med Chem, 2011)
The source made the active and inactive calls. No cut-off for these calls is given here.

Legend:
[1] = target: Growth hormone secretagogue receptor type 1 (Homo sapiens, UniProt Q92847); experiment: Inhibition of [125I]Ghrelin binding to human Ghrelin receptor expressed in CHO-K1 cells after 60 mins by liquid scintillation spectrometry; type: cell-based
Growth hormone secretagogue receptor type 1, sequence (Q92847 whole entry): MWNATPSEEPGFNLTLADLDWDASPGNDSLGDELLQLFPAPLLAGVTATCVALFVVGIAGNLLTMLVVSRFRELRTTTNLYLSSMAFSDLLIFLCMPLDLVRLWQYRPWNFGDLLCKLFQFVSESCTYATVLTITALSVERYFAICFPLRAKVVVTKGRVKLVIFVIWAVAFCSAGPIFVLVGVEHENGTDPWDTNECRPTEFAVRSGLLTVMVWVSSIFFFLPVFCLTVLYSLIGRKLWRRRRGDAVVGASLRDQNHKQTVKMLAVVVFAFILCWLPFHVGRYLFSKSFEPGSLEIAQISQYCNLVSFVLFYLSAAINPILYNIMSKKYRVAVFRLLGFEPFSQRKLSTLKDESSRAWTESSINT
Summary of the method: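 Membranes from CHO-K1 cells stably expressing human GHSR, prepared in modified HEPES pH 7.4. 0.25 mg membrane incubated with 0.03 nM [125I]human ghrelin for 60 min at 25°C; nonspecific binding with […]. Filter-bound radioactivity counted by liquid scintillation. Duplicates at multiple concentrations; one-site competition fit for IC50, Ki by Cheng-Prusoff.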

[2] = target: Growth hormone secretagogue receptor type 1 (Mus musculus) (UniProt Q99P50); experiment: Binding affinity to mouse Ghrelin receptor in mouse hypothalamus after 90 mins in presence of receptor antagonist (S)-6-(4-Fluorophenoxy)-3-(piperidin-3-ylmethyl)-2-o-tolylquinazolin-4(3H)-one; conditions: tested as the 11C-labelled form
Growth hormone secretagogue receptor type 1 (Mus musculus), sequence (Q99P50 whole entry, looked up): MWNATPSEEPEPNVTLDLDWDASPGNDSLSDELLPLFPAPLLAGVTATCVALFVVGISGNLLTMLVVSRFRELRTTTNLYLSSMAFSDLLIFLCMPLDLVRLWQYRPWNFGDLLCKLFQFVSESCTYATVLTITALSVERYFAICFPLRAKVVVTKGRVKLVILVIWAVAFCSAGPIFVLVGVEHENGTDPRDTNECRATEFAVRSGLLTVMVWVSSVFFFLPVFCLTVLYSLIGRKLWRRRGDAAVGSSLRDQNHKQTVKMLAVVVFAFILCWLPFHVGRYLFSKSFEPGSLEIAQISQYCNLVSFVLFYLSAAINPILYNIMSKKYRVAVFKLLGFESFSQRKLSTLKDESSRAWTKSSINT

## Cc1ccccc1-c1nc2ccc(Oc3ccc(F)cc3)cc2c(=O)n1C[C@H]1CCCN(C)C1
[1]
  Ki: 22 nM
[2]
  Activity: Active
